Reference: ChEMBL document CHEMBL4052589, “Discovery of Imidazo[1,2-a]pyridine Ethers and Squaramides as Selective and Potent Inhibitors of Mycobacterial Adenosine Triphosphate (ATP) Synthesis” (J Med Chem, 2017)

How the values were obtained:
Type in all cases: functional
[1] = test system: Mycobacterium tuberculosis; assay: Antimycobacterial activity against Mycobacterium tuberculosis H37Rv harboring ATP synthase subunit-a K179N mutant supplemented with 4 fold MIC of 3-(4-Morpholinophenyl)-4-((pyridin-2-ylmethyl)amino)cyclobut-3-ene-1,2-dione
Summary of the method: (§1)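 Spontaneous resistant mutants were selected by plating M. tuberculosis on 7H10 agar containing the squaramide at 4- or 8-fold its MIC. MIC was then determined for the mutants, with MIC taken as the concentration giving 80% growth inhibition.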

[2] = test system: Mycobacterium tuberculosis; assay: Antimycobacterial activity against Mycobacterium tuberculosis H37Rv harboring ATP synthase subunit-c D28N mutant supplemented with 4 fold MIC of 3-(4-Morpholinophenyl)-4-((pyridin-2-ylmethyl)amino)cyclobut-3-ene-1,2-dione; summary of the method: as §1
[3] = test system: Mycobacterium tuberculosis; assay: Antimycobacterial activity against Mycobacterium tuberculosis H37Rv harboring ATP synthase subunit-c D28N mutant supplemented with 8 fold MIC of 3-(4-Morpholinophenyl)-4-((pyridin-2-ylmethyl)amino)cyclobut-3-ene-1,2-dione; summary of the method: as §1
[4] = test system: Mycobacterium tuberculosis; assay: Antimycobacterial activity against Mycobacterium tuberculosis H37Rv harboring ATP synthase subunit a K179N mutant supplemented with 8 fold MIC of 3-(4-Morpholinophenyl)-4-((pyridin-2-ylmethyl)amino)cyclobut-3-ene-1,2-dione; summary of the method: as §1
[5] = test system: Mycobacterium tuberculosis; assay: Selectivity ratio of MIC for Mycobacterium tuberculosis H37Rv harboring ATP synthase subunit-a K179N mutant supplemented with 4 fold MIC of 3-(4-Morpholinophenyl)-4-((pyridin-2-ylmethyl)amino)cyclobut-3-ene-1,2-dione to MIC for Mycobacterium tuberculosis H37Rv
[6] = test system: Mycobacterium tuberculosis; assay: Selectivity ratio of MIC for Mycobacterium tuberculosis H37Rv harboring ATP synthase subunit-c D28N mutant supplemented with 4 fold MIC of 3-(4-Morpholinophenyl)-4-((pyridin-2-ylmethyl)amino)cyclobut-3-ene-1,2-dione to MIC for Mycobacterium tuberculosis H37Rv
[7] = test system: Mycobacterium tuberculosis; assay: Selectivity ratio of MIC for Mycobacterium tuberculosis H37Rv harboring ATP synthase subunit-c D28N mutant supplemented with 8 fold MIC of 3-(4-Morpholinophenyl)-4-((pyridin-2-ylmethyl)amino)cyclobut-3-ene-1,2-dione to MIC for Mycobacterium tuberculosis H37Rv
[8] = test system: Mycobacterium tuberculosis; assay: Selectivity ratio of MIC for Mycobacterium tuberculosis H37Rv harboring ATP synthase subunit a K179N mutant supplemented with 8 fold MIC of 3-(4-Morpholinophenyl)-4-((pyridin-2-ylmethyl)amino)cyclobut-3-ene-1,2-dione to MIC for Mycobacterium tuberculosis H37Rv

With `O=c1c(NCc2cnccn2)c(-c2ccc(N3CCOCC3)cc2)c1=O` the “MIC=>80” value [1] was >100 µM, the “MIC=>80” value [2] was >100 µM and the “MIC=>80” value [3] was >100 µM. For the same molecule, the “MIC=>80” value [4] was >100 µM, the Selectivity ratio [5] was >8 and the Selectivity ratio [6] was >8. The Selectivity ratio [7] was >8 and the Selectivity ratio [8] was >8.
`O=c1c(NCc2ccccn2)c(-c2ccc(C(F)(F)F)cc2)c1=O` was tested, and the “MIC=>80” value [1] was >100 µM, the “MIC=>80” value [2] was >100 µM and the “MIC=>80” value [3] was 100 µM. For the same molecule, the “MIC=>80” value [4] was “>=100 uM”, the Selectivity ratio [5] was >8 and the Selectivity ratio [6] was >8. For the same molecule, the Selectivity ratio [7] was >8 and the Selectivity ratio [8] was >8.
With `NNC(=O)c1ccncc1` [ISONIAZID] the “MIC=>80” value [1] was 0.03 µM, the “MIC=>80” value [2] was 0.02 µM and the “MIC=>80” value [3] was 0.03 µM. The “MIC=>80” value [4] was 0.02 to 0.03 µM, the Selectivity ratio [5] was “<=4” and the Selectivity ratio [6] was “<=4”. For the same molecule, the Selectivity ratio [7] was “<=4” and the Selectivity ratio [8] was “<=4”.
In the case of `CO[C@H]1/C=C/O[C@@]2(C)Oc3c(C)c(O)c4c(O)c(c(/C=N/N5CCN(C)CC5)c(O)c4c3C2=O)NC(=O)/C(C)=C\C=C\[C@H](C)[C@H](O)[C@@H](C)[C@@H](O)[C@@H](C)[C@H](OC(C)=O)[C@@H]1C` [RIFAMPIN], the “MIC=>80” value [1] is reported as 0.008 µM, the “MIC=>80” value [2] is reported as 0.008 µM and the “MIC=>80” value [3] is reported as 0.016 µM. The “MIC=>80” value [4] was 0.004 to 0.008 µM, the Selectivity ratio [5] was “<=4” and the Selectivity ratio [6] was “<=4”. The Selectivity ratio [7] was “<=4” and the Selectivity ratio [8] was “<=4”.
With `O=c1c(NCc2ccccn2)c(-c2ccc(N3CCOCC3)cc2)c1=O` the “MIC=>80” value [1] was >100 µM, the “MIC=>80” value [2] was >100 µM and the “MIC=>80” value [3] was 100 µM. The “MIC=>80” value [4] was >100 µM, the Selectivity ratio [5] was >8 and the Selectivity ratio [6] was >8. The Selectivity ratio [7] was >8 and the Selectivity ratio [8] was >8.
